We go through six compounds from PMC6607395 (Molecular Pharmaceutics, 2019).

The target in one data set is rhPSMA (Homo sapiens, UniProt Q04609). Kind of data set: PSMA enzyme inhibition assay. It counts as biochemical.
Data set [1] in a line: Pharmacokinetic profile in rats. As to conditions: rat; for presence in plasma over time: single IV 0.1 μmol/kg.
A further data set concerns LNCaP (PSMA+) tumors. Kind of data set: In vivo imaging and biodistribution, LNCaP xenograft. Details: species or system mouse. As to conditions: for ex vivo tissue biodistribution: 72 h postinjection, 17 nmol/kg; for whole body fluorescence signal over time: LNCaP model, 17 nmol/kg tail vein, 1–72 h. The procedure, abridged:
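Male athymic nu/nu mice (5 weeks old) carried subcutaneous LNCaP (5 × 10^6 cells) or DU145 (1 × 10^6 cells) flank tumours in 1:1 HBSS/Matrigel, grown to 100–150 mm3. Each received one tail-vein injection of 17 nmol/kg in 1% DMSO/99% saline (n = 3). Whole-body imaging ran at 1, 4, 24, 48 and 72 h (ex 685, em 800 nm). At 72 h, tumours, liver, kidney, heart and blood were excised, rinsed, weighed and imaged ex vivo, and mean AFU/mg was calculated.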

For another data set, the system named is DU145 (PSMA−) tumors. Kind of data set: In vivo imaging and biodistribution, DU145 xenograft. On the set-up: species or system mouse. The conditions noted are these: DU145 model, 17 nmol/kg tail vein, 1–72 h.
The next data set has as its target TTR in human serum (Homo sapiens, UniProt P02766). Kind of data set: Fluorescent probe exclusion. The conditions noted are these: for TTR occupancy: 10 μM ligand, human serum (TTR ∼5 μM), after 3 h relative to probe alone. It counts as binding.
For another data set, the target named is human TTR (Homo sapiens, UniProt P02766). In words: Fluorescence polarization. In kind it is binding. Background: Fluorescence polarisation rises when a labelled molecule tumbles more slowly, as on binding a larger partner.
In data set [2] the target is Cathepsin B from human liver (Homo sapiens, UniProt P07858). Kind of data set: MMAE release following cathepsin B cleavage. In kind it is in vitro ADME. As to conditions: 20 μM compound, cathepsin B 100 nM, pH 5.5, 37 °C, within 15 min. The procedure, abridged: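 Human liver cathepsin B was activated for 15 min at ambient temperature in 25 mM sodium acetate, 1 mM EDTA and 9.2 mM DTT, pH 5.5. It was then used at 100 nM with 20 μM substrate in 25 mM sodium acetate/1 mM EDTA, pH 5.5, at 37 °C. Aliquots taken at 0, 15, 30 min, 1 h and 2 h were quenched in acidified acetonitrile–water, chilled and centrifuged. Free MMAE was quantified by HPLC-UV at 210 nm, and its identity was confirmed by LC–MS/MS.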

rhPSMA, sequence (Q04609 whole entry): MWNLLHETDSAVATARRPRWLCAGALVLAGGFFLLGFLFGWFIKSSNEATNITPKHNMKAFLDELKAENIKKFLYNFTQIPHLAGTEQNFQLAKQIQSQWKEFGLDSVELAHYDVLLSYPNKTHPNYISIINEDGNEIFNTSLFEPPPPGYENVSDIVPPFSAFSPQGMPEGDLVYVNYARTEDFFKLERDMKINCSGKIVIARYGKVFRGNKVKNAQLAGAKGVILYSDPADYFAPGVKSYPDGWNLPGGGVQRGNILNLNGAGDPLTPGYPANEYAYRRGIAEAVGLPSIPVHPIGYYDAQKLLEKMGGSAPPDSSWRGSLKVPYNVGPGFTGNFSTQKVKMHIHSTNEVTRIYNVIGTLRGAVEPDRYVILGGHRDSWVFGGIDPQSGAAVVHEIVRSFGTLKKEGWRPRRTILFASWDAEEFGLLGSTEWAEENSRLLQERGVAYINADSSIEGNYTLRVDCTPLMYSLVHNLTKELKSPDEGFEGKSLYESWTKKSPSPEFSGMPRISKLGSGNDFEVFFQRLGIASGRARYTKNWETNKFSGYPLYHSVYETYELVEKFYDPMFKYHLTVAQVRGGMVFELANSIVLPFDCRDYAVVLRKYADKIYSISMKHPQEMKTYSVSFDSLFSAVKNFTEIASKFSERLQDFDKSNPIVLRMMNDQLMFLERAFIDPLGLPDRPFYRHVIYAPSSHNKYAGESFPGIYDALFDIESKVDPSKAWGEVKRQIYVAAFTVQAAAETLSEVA

As a reminder, the Ki is the equilibrium dissociation constant of an inhibitor or competing ligand from its target. On rhPSMA (Ki on PSMA, absence of TTR), `C#CC[C@H](NC(=O)CCCCC[N+]1=C(C=CC2=CC(=CC=C3N(C)c4ccc(S(=O)(=O)O)cc4C3(C)C)CCC2)C(C)(C)c2cc(S(=O)(=O)[O-])ccc21)C(=O)NCCCCCC(=O)NCCCC[C@H](NC(=O)N[C@@H](CCC(=O)O)C(=O)O)C(=O)O` [BFM1] gave a Ki of 20.7 nM. In addition, in data set [1], the “presence in plasma over time” value was “no measurable amount of BFM1 after 4 h”. Moreover, in the data set with LNCaP (PSMA+) tumors, the “ex vivo tissue biodistribution” value is recorded as “accumulated predominantly in PSMA expressing LNCaP tumors, with no substantial fluorescence activity in other tissues except kidneys”; the “whole body fluorescence signal over time” value is “significantly reduced at 4 h postinjection and reduced to the background level at 24 h”. In addition, the “whole body fluorescence signal over time” value with DU145 (PSMA−) tumors is “significantly reduced at 4 h postinjection and reduced to the background level at 24 h”.
The compound `O=C(O)c1ccc2nc(-c3cc(Cl)cc(Cl)c3)oc2c1` [tafamidis, reference compound] registered a TTR occupancy at TTR in human serum of 50.8 ± 2.0%.
The term Kd denotes the concentration at which binding is half-saturated. Low values mean higher affinity, high ones lower affinity. The compound `Cc1n[nH]c(C)c1CCCOc1cc(OCCCCCCN)cc(C(=O)O)c1` [ligand 2] came in with a Kd at human TTR of 48.9 nM. Also, the receptor occupancy at 10 µM on TTR in human serum (read-out: TTR occupancy) was 80.4 ± 0.7%.
For `CC[C@H](C)[C@@H]([C@@H](CC(=O)N1CCC[C@H]1[C@H](OC)[C@@H](C)C(=O)N[C@H](C)[C@@H](O)c1ccccc1)OC)N(C)C(=O)[C@@H](NC(=O)[C@H](C(C)C)N(C)C(=O)OCc1ccc(NC(=O)[C@H](CCCNC(N)=O)NC(=O)[C@@H](NC(=O)CCCCCN2C(=O)CC(SCCC(=O)N[C@@H](Cc3cn(CCOCCNCCCCCCOc4cc(OCCCc5c(C)n[nH]c5C)cc(C(=O)O)c4)nn3)C(=O)NCCCCCC(=O)NCCCC[C@H](NC(=O)N[C@@H](CCC(=O)O)C(=O)O)C(=O)O)C2=O)C(C)C)cc1)C(C)C` (stereo partly shown) [TFM2], the MMAE release in data set [2] came to 98%.
At rhPSMA (Ki on PSMA, absence of TTR), `C#CCC(N)C(=O)NCCCCCC(=O)NCCCCC(NC(=O)NC(CCC(=O)O)C(=O)O)C(=O)O` (stereo not shown) [ligand 22] showed a Ki of 9.5 nM.
Take `Cc1n[nH]c(C)c1CCCOc1cc(OCCCCCCNCCOCCn2cc(C[C@H](NC(=O)CCCCC[N+]3=C(C=CC4=CC(=CC=C5N(C)c6ccc(S(=O)(=O)O)cc6C5(C)C)CCC4)C(C)(C)c4cc(S(=O)(=O)[O-])ccc43)C(=O)NCCCCCC(=O)NCCCC[C@H](NC(=O)N[C@@H](CCC(=O)O)C(=O)O)C(=O)O)nn2)cc(C(=O)O)c1` [TFM1]: on rhPSMA (Ki on PSMA in the presence of TTR, 1 μM TTR), the Ki was 33.8 nM. On rhPSMA (Ki on PSMA, absence of TTR), this compound yielded a Ki of 32.8 nM. Moreover, in data set [1] (IV 0.1 μmol/kg), the “fold higher MRT compared to BFM1” value is given as approximately 16 fold and the “fold increase in t1/2 compared to BFM1” value is reported as approximately 6.6 fold. Also, the “presence in plasma over time” value in data set [1] is listed as “still present even after 24 h”. For the same compound, at human TTR, the Kd worked out at 374 nM. For the same compound, in the data set with LNCaP (PSMA+) tumors, the “ex vivo tissue biodistribution” value is “accumulated predominantly in PSMA expressing LNCaP tumors, with no substantial fluorescence activity in other tissues except kidneys”; the “whole body fluorescence signal over time” value was “maintained a very high fluorescence signal at 4 h and the signal was maintained for up to 48 h postinjection”. In the data set on LNCaP (PSMA+) tumors (excised tumors, 72 h), the “fold enhanced uptake in LNCaP compared to BFM1” value is approximately 3 fold and the “fold higher fluorescent signal in LNCaP compared to DU145 tumors” value was approximately 7 fold. In addition, the “whole body fluorescence signal over time” value in the data set on DU145 (PSMA−) tumors was “maintained a very high fluorescence signal at 4 h and the signal was maintained for up to 48 h postinjection”. On TTR in human serum, this compound came in with a TTR occupancy of 57.6 ± 1.9%.
